29 molecules from BindingDB's records for doi:10.1021/jm00343a011 (1982) can be followed below.

The target in test [1] is T1, Malate dehydrogenase, cytoplasmic (Sus scrofa, UniProt P11708).
T1 sequence (P11708 whole entry): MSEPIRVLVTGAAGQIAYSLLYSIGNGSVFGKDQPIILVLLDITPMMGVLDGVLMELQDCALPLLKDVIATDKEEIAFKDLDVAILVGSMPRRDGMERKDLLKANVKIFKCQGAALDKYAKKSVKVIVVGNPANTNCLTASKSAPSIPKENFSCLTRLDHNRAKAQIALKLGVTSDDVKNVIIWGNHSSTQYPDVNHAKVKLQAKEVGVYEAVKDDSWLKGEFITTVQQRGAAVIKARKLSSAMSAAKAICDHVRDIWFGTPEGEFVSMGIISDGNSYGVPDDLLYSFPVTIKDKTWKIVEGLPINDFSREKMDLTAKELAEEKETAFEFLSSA
The test can be described thus: Ability to inhibit cytoplasmic malate dehydrogenase. The procedure, abridged: (§1)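 Pig heart enzyme (cytoplasmic or mitochondrial form), diluted in 0.05 M Tris pH 7.4 with 1% BSA to give 0.022–0.027 OD/min at 340 nm. Cuvette holds 0.05 M Tris pH 8.4, L-malate, NAD+ and Me2SO ± inhibitor. Equilibrated at 25 °C, then started with enzyme. Five inhibitor concentrations in triplicate; I50 from least-squares dose-response line.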

The target in test [2] is T2, Malate dehydrogenase, mitochondrial (Sus scrofa, UniProt P00346).
T2 sequence (P00346 whole entry): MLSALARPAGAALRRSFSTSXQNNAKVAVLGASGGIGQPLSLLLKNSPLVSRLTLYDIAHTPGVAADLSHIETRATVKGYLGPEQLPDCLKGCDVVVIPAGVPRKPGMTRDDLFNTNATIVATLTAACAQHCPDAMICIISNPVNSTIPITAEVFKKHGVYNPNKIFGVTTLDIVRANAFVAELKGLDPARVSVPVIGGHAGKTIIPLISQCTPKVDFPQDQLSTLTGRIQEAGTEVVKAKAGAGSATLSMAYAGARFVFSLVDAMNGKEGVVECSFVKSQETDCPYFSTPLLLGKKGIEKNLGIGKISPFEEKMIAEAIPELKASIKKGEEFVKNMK
Kind of test: Ability to inhibit mitochondrial malate dehydrogenase. In short, it runs like this: as §1

Molecules are shown by their SMILES.

On to `O=C(O)c1cnc2cc(S(=O)(=O)O)ccc2c1O`, for which the IC50 worked out at 3090 µM in test [1] and 2140 µM in test [2].

For `O=C(O)c1cnc2cc([N+](=O)[O-])ccc2c1O`, the IC50 in test [1] amounted to 1200 µM; in test [2], 1910 µM.

Regarding `O=C(O)c1cnc2cc(OCCc3ccc(F)cc3)ccc2c1O`, in test [2], the IC50 is 14.8 µM.

`O=C(O)c1cnc2cc(OCc3ccc4ccccc4c3)ccc2c1O`: the IC50 in test [2] was 4.07 µM.

Consider `CN(C)c1ccc2c(O)c(C(=O)O)cnc2c1`, for which the results for the IC50 in test [1] and in test [2] were 372 µM and 479 µM, respectively.

`O=C(O)c1cnc2cc(OCc3ccc(Cl)c(Cl)c3)ccc2c1O` gave an IC50 in test [2] of 4.79 µM. This counts as single-digit micromolar.

`NS(=O)(=O)c1ccc2c(O)c(C(=O)O)cnc2c1`: the IC50 amounted to 692 µM in test [1] and 955 µM in test [2].

`O=C(O)c1cnc2cc(OCc3ccc(F)cc3)ccc2c1O` registered an IC50 in test [2] of 39.8 µM.

On to `O=C(O)c1cnc2cc(OCc3ccccc3)ccc2c1O`, for which, in test [2], the IC50 was 32.4 µM.

Regarding `O=C(O)c1cnc2cc(F)ccc2c1O`, the IC50 worked out at 11000 µM in test [1] and 10500 µM in test [2].

Regarding `CC(=O)c1ccc2c(O)c(C(=O)O)cnc2c1`, the IC50 in test [1] and in test [2] was 912 µM throughout.

`O=C(O)c1cnc2cc(Cl)ccc2c1O`: the results for the IC50 in test [1] and in test [2] were 4680 µM and 3630 µM, respectively.

For the molecule `O=C(O)c1cnc2cc(OCc3ccc(Oc4ccccc4)cc3)ccc2c1O`, the IC50 in test [1] stood at 30.9 µM; in test [2] it was 1.48 µM.

Consider `O=C(O)c1cnc2cc(OCCOc3ccc(Br)cc3)ccc2c1O`, for which, in test [2], the IC50 was 5.13 µM.

Consider `O=C(O)c1cnc2cc(OCCc3ccccc3)ccc2c1O`, for which the half-maximal inhibitory concentration (IC50) is 155 µM in test [1] and 38 µM in test [2].

`O=C(O)c1cnc2cc(OCCOc3ccc4ccccc4c3)ccc2c1O` showed a half-inhibitory concentration (IC50) in test [2] of 1.58 µM. This counts as single-digit micromolar.

For the molecule `O=C(O)c1cnc2cc(OCCc3ccc(Br)cc3)ccc2c1O`, the IC50 came to 91.2 µM in test [1] and 2.51 µM in test [2].

`O=C(O)c1cnc2cc(OCc3c(Cl)c(Cl)c(Cl)c(Cl)c3Cl)ccc2c1O` showed an IC50 in test [2] of 4.79 µM.

Consider `O=C(O)c1cnc2cc(OCCOc3ccc(Oc4ccccc4)cc3)ccc2c1O`, for which the IC50 in test [1] worked out at 81.3 µM; in test [2] it was 2.45 µM.

As for `NC(=O)c1ccc2c(O)c(C(=O)O)cnc2c1`, the figures for the IC50 in test [1] and in test [2] were 603 µM and 741 µM, respectively.

Turning to `O=C(O)c1cnc2cc(OCCc3ccc(Oc4ccccc4)cc3)ccc2c1O`, the IC50 in test [1] amounted to 61.7 µM; in test [2], 1.82 µM.

Regarding `O=C(O)c1cnc2cc(OCCc3ccc4ccccc4c3)ccc2c1O`, the IC50 in test [1] worked out at 72.4 µM; in test [2], 2.19 µM.

Take `O=C(O)c1cnc2cc(OCc3cccc4ccccc34)ccc2c1O`: the IC50 in test [2] came to 13.2 µM.

`O=C(O)c1cnc2cc(OCc3ccc(Br)cc3)ccc2c1O` returned a 50% inhibitory concentration (IC50) in test [2] of 6.76 µM.

Regarding `O=C(O)c1ccc2c(O)c(C(=O)O)cnc2c1`, the half-maximal inhibitory concentration (IC50) in test [1] came to 1290 µM; in test [2] it was 1070 µM.

The molecule `O=C(O)c1cnc2cc(OCCOc3ccc(F)cc3)ccc2c1O` gave an IC50 in test [2] of 18.2 µM.

For `O=C(O)c1cnc2cc(O)ccc2c1O`, the half-inhibitory concentration (IC50) in test [1] was determined as 955 µM; in test [2], 490 µM.

Consider `CS(=O)(=O)c1ccc2c(O)c(C(=O)O)cnc2c1`, for which the IC50 in test [1] was found to be 437 µM; in test [2] it was 661 µM.

Consider `O=C(O)c1cnc2cc(OCCOc3ccccc3)ccc2c1O`, for which 60.3 µM corresponded to half-maximal inhibition in test [2] (IC50).
